The results in this text go back to ChEMBL document CHEMBL4811322, “Impact of α-modifications on the activity of triazole bisphosphonates as geranylgeranyl diphosphate synthase inhibitors” (Bioorg Med Chem, 2021).

Test [1] deals with T1, Geranylgeranyl pyrophosphate synthase (Homo sapiens) (UniProt O95749).
T1 sequence (whole entry): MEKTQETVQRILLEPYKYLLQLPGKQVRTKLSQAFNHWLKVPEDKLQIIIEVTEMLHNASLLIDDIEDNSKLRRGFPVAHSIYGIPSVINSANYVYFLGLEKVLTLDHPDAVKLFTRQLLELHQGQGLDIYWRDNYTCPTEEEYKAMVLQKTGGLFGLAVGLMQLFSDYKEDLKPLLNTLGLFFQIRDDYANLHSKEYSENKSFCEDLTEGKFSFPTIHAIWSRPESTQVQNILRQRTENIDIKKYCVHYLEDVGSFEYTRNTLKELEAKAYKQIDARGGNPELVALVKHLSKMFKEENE
Put plainly: Inhibition of GGDPS in human RPMI-8226 cells assessed as lowest effective concentration required to show unmodified Rap1a band after 48 hrs by immunoblot analysis. Format: cell-based. The gist of the method: (§1)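 LEC is the lowest concentration giving both a visible unmodified Rap1a band and a statistically significant rise in lambda light chain (ELISA, two-tailed t-test, p<0.05). RPMI-8226 cells were treated for 48 h. The Rap1a antibody detects only unmodified Rap1a, with β-tubulin as loading control. Lysates were made in RIPA buffer and normalised by BCA.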

Test [2] addresses T1, Geranylgeranyl pyrophosphate synthase (Homo sapiens). Put plainly: Inhibition of GGDPS in human RPMI-8226 cells assessed as increase in intracellular lambda chain level after 48 hrs by ELISA. It is filed as cell-based. A digest of the protocol:
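Intracellular lambda light chain was quantified by ELISA in the same 48 h RPMI-8226 lysates prepared for immunoblotting, with lovastatin 10 μM as positive control. Values are percentage of untreated control, mean ± SD, n=3. Two-tailed t-test against untreated cells, significance at p<0.05.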

Test [3] concerns the target T2, Geranylgeranyl pyrophosphate synthase (Homo sapiens, UniProt O95749).
T2 sequence (O95749 whole entry): T1 sequence (whole entry)
As to the kind of experiment: Inhibition of recombinant GGDPS (unknown origin) using FPP and [14C] IPP as substrate preincubated for 10 mins followed by substrate addition measured after 30 mins by liquid scintillation counting method. A digest of the protocol: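 In the enzyme assay, each compound was tested in duplicate at multiple concentrations, with three independent experiments. IC50 values were derived from concentration-response curve analysis.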

Test [4] addresses T1, Geranylgeranyl pyrophosphate synthase (Homo sapiens). As to the kind of experiment: Inhibition of GGDPS in human RPMI-8226 cells assessed as disruption of farnesylation at 0.1 to 1 uM measured after 48 hrs by immunoblot analysis. It is filed as cell-based. The conditions noted are these: dose 0.1-1 µM. A digest of the protocol:
(§2)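 H-Ras farnesylation was checked by immunoblot after RPMI-8226 cells (ATCC) were exposed to compound for 48 h, with lovastatin 10 μM as positive control. Whole-cell RIPA lysates with protease/phosphatase inhibitors were protein-normalised by BCA, run on SDS-PAGE and transferred to PVDF. Blots were probed for H-Ras with β-tubulin as loading control and detected with HRP secondary/ECL. Gels are representative of three independent studies.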

In another test the test system is RPMI-8226. Put plainly: Cytotoxicity against human RPMI-8226 cells assessed as decrease in cell viability at 10 to 100 uM measured after 48 hrs by MTT assay. The note with it: dose 10-100 µM. It is filed as functional, cell-based. The gist of the method:
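RPMI-8226 myeloma cells seeded at 2.5 × 10^4 cells per 100 μL well and exposed to compound for 48 h, then MTT read-out. Absorbance of solvent-only control cells set as 100% MTT activity. Data expressed as percentage of control, mean ± SD, n=4.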

Test [5] addresses T1, Geranylgeranyl pyrophosphate synthase (Homo sapiens). Put plainly: Inhibition of GGDPS in human RPMI-8226 cells assessed as lowest effective concentration required to show unmodified Rap1a band up to 100 uM after 48 hrs by immunoblot analysis. The note with it: dose microM <=100, time 48.0 hrs. It is filed as cell-based. A digest of the protocol:
as §1

For test [6] the target is unchanged. As to the kind of experiment: Inhibition of GGDPS in human RPMI-8226 cells assessed as disruption of farnesylation at 0.05 to 0.5 uM measured after 48 hrs by immunoblot analysis. The conditions noted are these: dose 0.05-0.5 µM. Format: cell-based. The gist of the method: as §2

The source made the active and inactive calls. The rule behind the calls is not given here. Some results are limits rather than exact numbers.

For `CC(C)=CCC/C(C)=C/Cn1cc(CC(P(=O)(O)O)P(=O)(O)O)nn1`, the LED in test [1] was determined as 0.5 µM.

Regarding `CC(C)=CCC/C(C)=C/Cn1cc(CC(F)(P(=O)(O)O)P(=O)(O)O)nn1`, the LED in test [1] was 0.25 µM. Further, the inhibition result in test [2] was “Active”. In addition, the IC50 in test [3] was found to be 3000 nM. In addition, in test [4], the inhibition result was “inactive”. In addition, the result with RPMI-8226 was Active.

Take `CC(C)=CCC/C(C)=C/Cn1cc(CC(CN)(P(=O)(O)O)P(=O)(O)O)nn1`: the LED in test [1] was 0.5 µM. In addition, the half-inhibitory concentration (IC50) in test [3] turned out to be 2000 nM. Further, in the test on RPMI-8226, the result was Active.

With `C=C(Cc1cn(C/C=C(\C)CCC=C(C)C)nn1)P(=O)(O)O`, the half-inhibitory concentration (IC50) in test [3] was more than 100000 nM. Moreover, the inhibition result in test [5] is “inactive”. Besides, the outcome with RPMI-8226 was inactive.

Regarding `CC(C)=CCC/C(C)=C/Cn1cc(CC(O)(P(=O)(O)O)P(=O)(O)O)nn1`, in test [1], the LED came out at 0.1 µM. In addition, the inhibition result in test [6] was “inactive”. Further, the outcome in the test with RPMI-8226 was Active.

For the compound `CC(C)=CCC/C(C)=C/Cn1cc(C=C(P(=O)(O)O)P(=O)(O)O)nn1`, the LED in test [1] turned out to be 0.25 µM. Moreover, the IC50 in test [3] came out at 2700 nM. Besides, the inhibition result in test [4] is “inactive”. Moreover, in the test on RPMI-8226, the result was Active.

In the case of `CC(C)=CCC/C(C)=C/Cn1cc(CCP(=O)(O)O)nn1`, the IC50 in test [3] is more than 100000 nM. Also, the inhibition entry in test [5] was “inactive”. Moreover, in the test on RPMI-8226, the outcome was inactive.

Regarding `CC(C)=CCC/C(C)=C/Cn1cc(C2CC2(P(=O)(O)O)P(=O)(O)O)nn1` (stereo not given), the LED in test [1] was determined as 0.5 µM. For the same compound, the 50% inhibitory concentration (IC50) in test [3] is 1600 nM. In test [4], the inhibition entry was “inactive”. In addition, the result in the test on RPMI-8226 was Active.

Turning to `CC(C)=CCC/C(C)=C/Cn1cc(CC(C)(P(=O)(O)O)P(=O)(O)O)nn1`, in test [1], the LED worked out at 0.1 µM. Besides, the IC50 in test [3] was 1300 nM.

As to `CCC(Cc1cn(C/C=C(\C)CCC=C(C)C)nn1)(P(=O)(O)O)P(=O)(O)O`, in test [1], the LED turned out to be 2.5 µM. Also, the half-maximal inhibitory concentration (IC50) in test [3] was 5900 nM.
